Results on one compound are retold here after ChEMBL document CHEMBL4834426, “Antimalarial Benzimidazole Derivatives Incorporating Phenolic Mannich Base Side Chains Inhibit Microtubule and Hemozoin Formation: Structure-Activity Relationship and In Vivo Oral Efficacy Studies” (J Med Chem, 2021).

Molecules are shown by their SMILES. Values after ≈ are worked out from the molar mass of the structure shown. Active and inactive are the calls of the source. No cut-off for these calls is given here.

A short description of data set [1]: Cmax in Balb/c mouse at 10 mg/kg, po measured up to 24 hrs by LC-MS/MS analysis. The format is ADME, organism-based. Details: route oral, dose 10 mg/kg, time <=24. The following applies: in vivo. The procedure, abridged: (§1)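 Male Balb/c mice, not fasted, food and water ad libitum; single oral dose. Tail-vein blood into heparinized tubes at 0.5, 1, 3, 5, 7, 9 and 24 h, stored at −80 °C. Whole blood protein-precipitated with acetonitrile containing internal standard, analyzed by LC−MS/MS (LOQ 2 ng/mL). Parameters by noncompartmental analysis with curve stripping. Mean of three mice per point.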

A short description of data set [2]: Tmax in Balb/c mouse at 10 mg/kg, po measured up to 24 hrs by LC-MS/MS analysis. Format: ADME, organism-based. The following applies: in vivo. The procedure, abridged:
as §1

Data set [3] deals with Plasmodium falciparum. The data set is described as follows: Antimalarial activity against asexual blood stage drug-sensitive Plasmodium falciparum NF54 infected in erythrocytes assessed as reduction in parasitemia incubated up to 72 hrs by [3H]hypoxanthine incorporation assay. The format is functional, organism-based. An outline of the steps:
(§2)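 [³H]-Hypoxanthine incorporation assay (modified) on asexual blood-stage P. falciparum in vitro. IC₅₀ values are means of ≥2 independent experiments.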

Data set [4] deals with Plasmodium falciparum. Description: Antimalarial activity against asexual blood stage multi drug-resistant Plasmodium falciparum K1 infected in erythrocytes assessed as reduction in parasitemia incubated up to 72 hrs by [3H]hypoxanthine incorporation assay. Format: functional, organism-based. An outline of the steps:
as §2

Data set [5] can be described thus: Resistance index, ratio of IC50 for antimalarial activity against asexual blood stage multi drug-resistant Plasmodium falciparum K1 to IC50 for antimalarial activity against asexual blood stage drug-sensitive Plasmodium falciparum NF54. The format is functional. An outline of the steps: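 Resistance index is IC₅₀(K1)/IC₅₀(NF54). Both IC₅₀s came from the [³H]-hypoxanthine incorporation assay, as means of ≥2 independent experiments.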

Data set [6] concerns Plasmodium falciparum. Description: Antiplasmodial activity against […] Plasmodium falciparum NF54 early gametocytes transfected with GFP-Luc […] at 5 uM incubated for 48 hrs by microscopy based luciferase reporter gene assay relative to control. Format: functional. The procedure, abridged: (§3)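 NF54-Pfs16-GFP-Luc gametocytes, assays set up day 5 (early, stage II/III) or day 10 (late, stage IV/V). Culture at 2−3% gametocytemia, 1.5% hematocrit, 48 h drug exposure at 37 °C under 90% N₂/5% O₂/5% CO₂. Lysates mixed with luciferin; bioluminescence read with 10 s integration. Dual-point: one biological repeat in technical triplicate. Methylene blue (5 μM) reference.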
In general terms: Reporter assays use an easily measured gene product as a stand-in for the process of interest.

Data set [7] concerns Plasmodium falciparum. The data set is described as follows: Antiplasmodial activity against […] Plasmodium falciparum NF54 early gametocytes transfected with GFP-Luc […] at 1 uM incubated for 48 hrs by microscopy based luciferase reporter gene assay relative to control. The format is functional. The procedure, abridged: as §3

Data set [8] deals with Plasmodium falciparum. The data set is described as follows: Antiplasmodial activity against […] Plasmodium falciparum NF54 late gametocytes transfected with GFP-Luc […] at 5 uM incubated for 48 hrs by microscopy based luciferase reporter gene assay relative to control. Format: functional. An outline of the steps:
as §3

The subject of data set [9] is Plasmodium falciparum. Description: Antiplasmodial activity against […] Plasmodium falciparum NF54 late gametocytes transfected with GFP-Luc […] at 1 uM incubated for 48 hrs by microscopy based luciferase reporter gene assay relative to control. Format: functional. The procedure, abridged:
as §3

Data set [10] concerns CHO. Description: Cytotoxicity against CHO cells assessed as inhibition of cell viability by MTT assay. The following applies: Cricetulus griseus. Format: cell-based. Background: Tetrazolium assays rely on reduction of a dye to a coloured formazan, in cell work by metabolically active cells.
The nature of data set [11]: Selectivity index, ratio of IC50 for Cytotoxicity against CHO cells assessed as inhibition of cell viability by MTT assay to IC50 for antimalarial activity against asexual blood stage Plasmodium falciparum NF54 assessed as reduction in parasitemia incubated up to 72 hrs by [3H]hypoxanthine incorporation assay. The format is toxicity, cell-based. Particulars: hamster, read-out: Selectivity Index. The procedure, abridged:
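Selectivity index is IC₅₀(CHO)/IC₅₀(NF54). […] IC₅₀ came from nonlinear dose-response fitting. Parasite IC₅₀ came from the [³H]-hypoxanthine assay.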

A short description of data set [12]: Metabolic stability in mouse liver microsomes assessed as compound remaining at 1 uM incubated for 30 mins by LC-MS/MS analysis. Format: ADME, Microsome. The following applies: read-out: Stabilty. An outline of the steps:
(§4)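 Single-point design: 1 μM compound with 0.4 mg/mL liver microsomes in 0.1 M phosphate buffer pH 7.4 for 30 min. Quenched with ice-cold acetonitrile containing carbamazepine internal standard, centrifuged, analyzed by LC−MS/MS. Percent remaining from internal-standard-corrected peak areas at 30 min versus 0 min. Propranolol, midazolam and MMV390048 as controls.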
A general note: Microsomes from liver hold many membrane-bound enzymes, among them those of drug oxidation.

A short description of data set [13]: Metabolic stability in rat liver microsomes assessed as compound remaining at 1 uM incubated for 30 mins by LC-MS/MS analysis. Format: ADME, Microsome. Particulars: read-out: Stabilty. An outline of the steps: as §4
Data set [14] in a line: Metabolic stability in human liver microsomes assessed as compound remaining at 1 uM incubated for 30 mins by LC-MS/MS analysis. Format: ADME, Microsome. Particulars: read-out: Stabilty. The procedure, abridged:
as §4

Data set [15] can be described thus: Kinetic solubility of the compound in pH 6.5 incubated for 24 hrs by HPLC-DAD analysis. The following applies: buffer, read-out: Kinetic_solubility. The format is physicochemical. An outline of the steps:
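Miniaturized shake-flask method. 10 mM DMSO stock dried down, phosphate buffer pH 6.5 added, shaken 24 h at 25 °C. Centrifuged 3500g for 15 min; supernatant analyzed by HPLC-DAD against 10−220 μM DMSO calibration curve. Reserpine, hydrocortisone and MMV390048 as controls.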

The subject of data set [16] is Plasmodium berghei. The data set is described as follows: Antimalarial activity against GFP-transfected Plasmodium berghei ANKA infected in NMRI mouse model assessed as reduction in parasitemia at 50 mg/kg, po dosed 4 times relative to control. Format: functional. Also noted: scale not given: the % may be the effect or the level left. An outline of the steps:
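Mice (n = 3) infected with GFP-transfected P. berghei ANKA. Compound in 70% Tween-80/30% ethanol, diluted 10-fold in water, given orally at 4, 24, 48 and 72 h post-infection. Blood taken day 4 (96 h); parasitemia by flow cytometry, detection limit 0.1%. Activity = difference in mean % parasitemia between control and treated, as % of control.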

Data set [17] is described as follows: Clearance in Balb/c mouse at 3 mg/kg, iv measured up to 24 hrs by LC-MS/MS analysis. The following applies: in vivo. The format is ADME, organism-based. An outline of the steps: (§5)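 Intravenous dosing in male Balb/c mice, fed ad libitum. Tail-vein blood sampled into heparinized tubes at 0.17, 0.5, 1, 3, 5, 7, 9 and 24 h, frozen at −80 °C. Blood extracted by acetonitrile protein precipitation with internal standard; LC−MS/MS quantitation, LOQ 2 ng/mL. Noncompartmental analysis based on curve stripping.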

Data set [18] can be described thus: Volume of distribution in Balb/c mouse at 3 mg/kg, iv measured up to 24 hrs by LC-MS/MS analysis. The format is ADME, organism-based. Particulars: in vivo. An outline of the steps: as §5
The nature of data set [19]: Volume of distribution at steady state in Balb/c mouse at 3 mg/kg, iv measured up to 24 hrs by LC-MS/MS analysis. Particulars: in vivo, read-out: Vdss. Format: ADME, organism-based. The procedure, abridged:
as §5

Data set [20] is described as follows: AUC (0 to t) in Balb/c mouse at 3 mg/kg, iv measured up to 24 hrs by LC-MS/MS analysis. The format is ADME, organism-based. Also noted: dose 3 mg/kg, time <=24. Particulars: in vivo. An outline of the steps:
as §5

Data set [21] is described as follows: AUC (0 to t) in Balb/c mouse at 10 mg/kg, po measured up to 24 hrs by LC-MS/MS analysis. The format is ADME, organism-based. Details: dose 10 mg/kg, time <=24. The following applies: in vivo. An outline of the steps:
as §1

A short description of data set [22]: Oral bioavailability in Balb/c mouse at 10 mg/kg measured up to 24 hrs by LC-MS/MS analysis. Format: ADME, organism-based. The following applies: in vivo. The procedure, abridged: as §1
In data set [23] the test system is Hemozoin. The data set is described as follows: Inhibition of Beta-hematin in early ring stage Plasmodium falciparum parasitized red blood cells assessed as hemozoin formation formation after 32 hrs by Giemsa staining based haemocytometric counting method.
In data set [24] the test system is Hemozoin. Description: Inhibition of beta-hematin formation […] incubated for 5 hrs by NP40 detergent-mediated assay. An outline of the steps:
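Cell-free β-hematin formation assay in NP-40 (305.5 μM) lipid-mimic medium. Compounds from 20 mM stock serially diluted across wells, in duplicate. Hematin suspended in 1 M acetate buffer pH 4.8; plates incubated ~5 h at 37 °C. Then pyridine solution (with HEPES pH 7.4) and acetone added; absorbance at 405 nm. IC₅₀ by curve fit.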

A word on the Cmax: it is the peak of the concentration-time curve. As usually defined, the Tmax is the time at which the peak concentration occurs. What is called IC50 is the midpoint of a concentration-inhibition curve. As usually defined, the inhibition is the relative decrease from the control value, in per cent. The clearance is a measure of how efficiently the substance is removed, as volume per time. For orientation: bioavailability means the share of a dose that reaches the circulation, judged against a reference dose that is usually intravenous. Take `CCNCc1cc(Cl)cc(Nc2nc3cc(F)c(F)cc3[nH]2)c1O`: the concentration in data set [1] peaked (Cmax) at 26 nM. For the same compound, the Tmax in data set [2] was 42 min. In addition, the IC50 in [3] was 250 nM; in data set [4], 780 nM; in data set [10], greater than 50000 nM; in data set [24], 7150 nM. In addition, in data set [5], the Ratio IC50 was determined as 3.12. The inhibition at 5 µM worked out at 35% in [6] and 0% in data set [8]. The inhibition at 1 µM in data set [7] and in data set [9] was 0% in each case. For the same compound, in data set [11], the selectivity ratio at 72 h is greater than 200. In addition, the remaining at 0.5 h, 1 µM in data set [12] was 98%; in data set [13] it was greater than 99%; in [14] it was greater than 99%. Further, the solubility kinetic at 24 h in data set [15] was determined as 12 µM (≈ 4.23 µg/mL). The Activity in data set [16] is reported as less than 40%. Also, the clearance in data set [17] came out at 151 mL/min/kg. Besides, the Vd was 96 L/kg in data set [18] and 58 L/kg in data set [19]. Moreover, the AUCt in data set [20] is 65 µmol·min/L; in data set [21], 11 µmol·min/L. Further, in data set [22], the bioavailability was 5%. For the same compound, the result in data set [23] was Active.
